This note sets out measurements from ChEMBL document CHEMBL5154939, “Improved Binding Affinity and Pharmacokinetics Enable Sustained Degradation of BCL6 In Vivo” (J Med Chem, 2022).

Data set [1] has as its target T1, B-cell lymphoma 6 protein (Homo sapiens, UniProt P41182). As to the kind of experiment: Degradation of BCL6 in human OCI-Ly1 cells incubated for 2 hrs by MSD assay. Format: cell-based. The method in brief: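 Lysates were read by MSD sandwich immunoassay (goat capture, rabbit detection anti-BCL6, electrochemiluminescence). Signal was normalised to DMSO (high) and a reference degrader control at 2 μM (low). DC50 came from a four-parameter logistic fit, with Dmax reported.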

The nature of data set [2]: Passive membrane permeability of compound in phosphate buffered saline at pH 7.4 at 10 uM incubated for 16 hrs by PAMPA assay based TQ-S LC-MS/MS analysis. Format: ADME. The following applies: read-out: permeability. An outline of the steps: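 PAMPA with a 2% phosphatidylcholine-in-dodecane membrane. Compound at 10 µM in PBS pH 7.4 containing 1% BSA was incubated 16 h at 30 °C. Supernatants were diluted and quantified by LC-MS/MS.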

The target in data set [3] is T1, B-cell lymphoma 6 protein.
Data set [4] can be described thus: Clearance in BALB/c mouse at 1 mg/kg, iv or 5 mg/kg, po measured after 6 hrs post-dose by ESI-LCMS/MS based UPLC analysis relative to hepatic blood flow. Format: ADME, organism-based. As to conditions: in vivo.
Data set [5] can be described thus: Cmax in BALB/c mouse at 1 mg/kg, iv or 5 mg/kg, po measured after 6 hrs post-dose by ESI-LCMS/MS based UPLC analysis. The following applies: in vivo. Type of data set: ADME, organism-based. Also noted: time 6 hrs, dose 5 mg/kg, route po.
A short description of data set [6]: Kinetic aqueous solubility of the compound in 1% DMSO/PBS at pH 7.4 incubated for 2 hrs by UV-vis detection based HPLC analysis. As to conditions: PBS with 1% DMSO, read-out: Kinetic_solubility. Type of data set: physicochemical. An outline of the steps:
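A 10 mM DMSO stock was diluted into PBS pH 7.4 to 100 µM final with 1% DMSO, shaken 2 h at 20 °C and centrifuged. The supernatant was mixed with DMSO and measured by HPLC-UV on a 5 min water:methanol gradient with 0.1% formic acid at 30 °C, against an external standard from the same stock.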

Data set [7] in a line: Toxicity in BALB/c mouse at 1 mg/kg, iv or 5 mg/kg, po measured upto 24 hrs post-dose. Format: organism-based. As to conditions: in vivo.
Data set [8] in a line: Toxicity in SCID mouse xenografted with human HT cells assessed as body weight loss at 50 mg/kg, po bid measured upto 22 days. Format: organism-based. The following applies: in vivo, 528 h, time < 22 day. An outline of the steps:
(§1)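 HT cells grown in RPMI-1640 with 10% FBS, kept at 0.5-2 × 10^6 cells/mL. For implantation, 10^7 cells per 200 µL in serum-free RPMI plus an equal volume of Matrigel were injected subcutaneously at a single site in female SCID mice. At day 20, tumours of 0.4-0.6 cm³ were chosen, n=10 per group. Oral dosing at 50 mg/kg or vehicle was given every 12 h for 22 days (DMSO/Kolliphor HS15/PEG400/aqueous HPMC, 0.2 mL per 20 g).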
(In general: In xenograft studies the graft and the host belong to different species.)

Data set [9] is described as follows: Toxicity in SCID mouse xenografted with human OCI-Ly1 cells assessed as noticeable adverse effects at 50 mg/kg, po measured for 12 to 24 hrs. Type of data set: organism-based. The following applies: in vivo, time 12-24 hrs. An outline of the steps:
(§2)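 Female SCID mice with subcutaneous OCI-Ly1 xenografts (1.5×10^7 cells in serum-free IMDM/Matrigel; tumours 0.4-0.6 cm³ at day 20) received one oral dose of 50 mg/kg or vehicle (DMSO/Kolliphor HS15/PEG400/HPMC). Groups of n=3 were sampled at 12, 16 and 24 h. Tumour lysates were analysed by Wes capillary electrophoresis, with BCL6 normalised to GAPDH.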

In data set [10] the test system is HT. As to the kind of experiment: Downregulation of BCL6 levels in human HT cells xenografted in SCID mouse at 50 mg/kg, po bid measured for 4 to 12 hrs post-dose by capillary electrophoresis method. Format: functional, organism-based. As to conditions: time lower 4.0 hrs, time upper […]. An outline of the steps: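 Female SCID mice bearing subcutaneous HT xenografts (10^7 cells with Matrigel) were dosed orally at 50 mg/kg BID, every 12 h, for 22 days; vehicle was DMSO/Kolliphor HS15/PEG400/1.25% HPMC. Tumours were taken 4 and 12 h after the final dose, snap-frozen and bead-homogenised in Tris/Triton lysis buffer. Lysates at 0.0875 mg/ml were run on Wes capillary electrophoresis, with BCL6 normalised to GAPDH.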

Data set [11] deals with HT. As to the kind of experiment: Antitumor activity against human HT cells xenografted in SCID mouse assessed as reduction in tumor growth at 50 mg/kg, po bid measured upto 22 days. Type of data set: functional, organism-based. The following applies: time <= 22.0 day. The method in brief: as §1
Another data set has as its system OCI-Ly1. As to the kind of experiment: Downregulation of BCL6 levels in human OCI-Ly1 cells xenografted in SCID mouse at 50 mg/kg, po measured for 12 to 24 hrs by capillary electrophoresis method. Type of data set: functional, organism-based. The following applies: time lower […], time upper 24.0 hrs. An outline of the steps: as §2

Molecules are shown by their SMILES. pEC50: −log10 of the molar value. Values after ≈ are worked out from the molar mass of the structure shown. Active and inactive are the calls of the source. The calls are words filed in the database; no cut-off is given here. Some results are limits rather than exact numbers.

In general, pEC50 refers to the negative decadic logarithm of the EC50, by convention in mol/L. For `Cn1c(=O)c2c(c3cc(Nc4nc(N5CCC[C@@H](O)C5)ncc4Cl)ccc31)N[C@@H](C1CC1)C(F)(F)CO2`, the negative-log EC50 (pEC50) in data set [1] was less than 5.70. On to `C[C@@H]1C[C@H](O)CN(c2ncc(Cl)c(Nc3ccc4c(c3)c3c(c(=O)n4C)OCC(F)(F)[C@H](C4CC4)N3)n2)C1`, for which the Papp at 16 h, 10 µM in data set [2] stood at 16 ×10⁻⁶ cm/s. Further, the pEC50 in data set [3] and in data set [1] was less than 5.70 in each case. In general, Cmax refers to the peak of the concentration-time curve. On to `C[C@@H]1CN(c2ncc(Cl)c(Nc3ccc4c(c3)n(CCC(C)(C)O)c(=O)n4C)n2)C[C@H](C)C1(F)F`, for which the Papp at 16 h, 10 µM in [2] amounted to 33 ×10⁻⁶ cm/s. Moreover, in [4], the CLH is 22%. This compound also yielded a Cmax in data set [5] of 1580 nM. With `CC(=O)N[C@H]1C[C@@H](C)CN(c2ncc(Cl)c(Nc3ccc4c(c3)c3c(c(=O)n4C)OCC(F)(F)[C@H](C4CC4)N3)n2)C1`, the pEC50 in [1] was less than 5.70. On to `Cn1c(=O)n(CCC(C)(C)O)c2cc(Nc3nc(N4CCC(F)(F)C(O)C4)ncc3Cl)ccc21` (racemic), for which the pEC50 in data set [1] is 6.56. Still for that read-out and setting: to `CC(=O)N[C@@H]1C[C@H](C)CN(c2ncc(Cl)c(Nc3ccc4c(c3)c3c(c(=O)n4C)OCC(F)(F)[C@H](C4CC4)N3)n2)C1` belongs 8.66. Same read-out and setting: to `C[C@H]1CCCN(c2ncc(Cl)c(Nc3ccc4c(c3)c3c(c(=O)n4C)OCC(F)(F)[C@H](C4CC4)N3)n2)C1` belongs 8.20; to `Cn1c(=O)c2c(c3cc(Nc4nc(N5CCC[C@H](O)C5)ncc4Cl)ccc31)N[C@@H](C1CC1)C(F)(F)CO2`, less than 5.70; to `C[C@@H]1CCCN(c2ncc(Cl)c(Nc3ccc4c(c3)c3c(c(=O)n4C)OCC(F)(F)[C@H](C4CC4)N3)n2)C1`, 7.49. Consider `Cn1c(=O)c2c(c3cc(Nc4nc(N5CCC(F)(F)[C@@H](CO)C5)ncc4Cl)ccc31)N[C@@H](C1CC1)C(F)(F)CO2`, for which the Papp at 16 h, 10 µM in data set [2] is 21 ×10⁻⁶ cm/s. Further, the solubility kinetic at 2 h in data set [6] was 13 µM (≈ 7.58 µg/mL). In addition, in [1], the negative logarithm of the EC50 (pEC50) is 8.57.

`C[C@H]1C[C@@H](N(C)C)CN(c2ncc(Cl)c(Nc3ccc4c(c3)c3c(c(=O)n4C)OCC(F)(F)[C@H](C4CC4)N3)n2)C1`: in data set [1], the pEC50 is 8.01. Same read-out and setting: the same measure for `Cn1c(=O)c2c(c3cc(Nc4nc(N5CCC(F)(F)[C@@H](O)C5)ncc4Cl)ccc31)N[C@@H](C1CC1)C(F)(F)CO2`: 8.15; for `C[C@@H]1C[C@@H](O)CN(c2ncc(Cl)c(Nc3ccc4c(c3)c3c(c(=O)n4C)OCC(F)(F)[C@H](C4CC4)N3)n2)C1`: less than 5.70; for `C[C@@H]1C[C@H](N(C)C)CN(c2ncc(Cl)c(Nc3ccc4c(c3)c3c(c(=O)n4C)OCC(F)(F)[C@H](C4CC4)N3)n2)C1`: less than 5.70.

As for `Cn1c(=O)c2c(c3cc(Nc4nc(N5CCC(F)(F)[C@H](CO)C5)ncc4Cl)ccc31)N[C@@H](C1CC1)C(F)(F)CO2`, in data set [1], the pEC50 is less than 5.70.

For the compound `C[C@H]1C[C@@H](O)CN(c2ncc(Cl)c(Nc3ccc4c(c3)c3c(c(=O)n4C)OCC(F)(F)[C@H](C4CC4)N3)n2)C1`, the Activity result in [7], in data set [8] and in data set [9] was “Non-Toxic” in each case. The CLH in data set [4] stood at 6%. The pEC50 in data set [3] is 9.00; in data set [1] it was 9.15. In addition, the outcome with HT [10], with HT [11] and in the data set with OCI-Ly1 was Active. In data set [5], this compound yielded a Cmax of 3950 nM. On to `Cn1c(=O)c2c(c3cc(Nc4nc(N5CCC(F)(F)[C@H](O)C5)ncc4Cl)ccc31)N[C@@H](C1CC1)C(F)(F)CO2`, for which the pEC50 in data set [1] is less than 5.70. Still for that read-out and setting: to `C[C@H]1C[C@@H](O)CN(c2ncc(Cl)c(Nc3ccc4c(c3)n(CCC(C)(C)O)c(=O)n4C)n2)C1` (relative stereo) belongs 7.46.

In data set [1], `C[C@H]1C[C@H](O)CN(c2ncc(Cl)c(Nc3ccc4c(c3)c3c(c(=O)n4C)OCC(F)(F)[C@H](C4CC4)N3)n2)C1` had a pEC50 of less than 5.70.
